The target in the test is Endothelial PAS domain-containing protein 1 (Homo sapiens) (UniProt Q99814). In words: HIF reporter inhibition across pancreatic and renal lines – cell-based, luminescence, MIAPaCa-2, 786-0, panel, SAR follow-up (AID 652011). Particulars: MIAPaCa-2/PANC HIF reporter, luciferase luminescence, desferoxamine, overnight, HIF2a PANC, run 2; at 99 µM (top of the series). In outline: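 Reagent: Desferoxamine added before compound | Doses: Compounds from 10 mM and 0.3125 mM stocks, 1% DMSO final | Times: Overnight seeding and compound exposure, 37 °C, 5% CO2, 10-min detection | Measured by: One-Glo luciferase luminescence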
Endothelial PAS domain-containing protein 1 (Homo sapiens), sequence (Q99814 whole entry, looked up, the tested form may be a part): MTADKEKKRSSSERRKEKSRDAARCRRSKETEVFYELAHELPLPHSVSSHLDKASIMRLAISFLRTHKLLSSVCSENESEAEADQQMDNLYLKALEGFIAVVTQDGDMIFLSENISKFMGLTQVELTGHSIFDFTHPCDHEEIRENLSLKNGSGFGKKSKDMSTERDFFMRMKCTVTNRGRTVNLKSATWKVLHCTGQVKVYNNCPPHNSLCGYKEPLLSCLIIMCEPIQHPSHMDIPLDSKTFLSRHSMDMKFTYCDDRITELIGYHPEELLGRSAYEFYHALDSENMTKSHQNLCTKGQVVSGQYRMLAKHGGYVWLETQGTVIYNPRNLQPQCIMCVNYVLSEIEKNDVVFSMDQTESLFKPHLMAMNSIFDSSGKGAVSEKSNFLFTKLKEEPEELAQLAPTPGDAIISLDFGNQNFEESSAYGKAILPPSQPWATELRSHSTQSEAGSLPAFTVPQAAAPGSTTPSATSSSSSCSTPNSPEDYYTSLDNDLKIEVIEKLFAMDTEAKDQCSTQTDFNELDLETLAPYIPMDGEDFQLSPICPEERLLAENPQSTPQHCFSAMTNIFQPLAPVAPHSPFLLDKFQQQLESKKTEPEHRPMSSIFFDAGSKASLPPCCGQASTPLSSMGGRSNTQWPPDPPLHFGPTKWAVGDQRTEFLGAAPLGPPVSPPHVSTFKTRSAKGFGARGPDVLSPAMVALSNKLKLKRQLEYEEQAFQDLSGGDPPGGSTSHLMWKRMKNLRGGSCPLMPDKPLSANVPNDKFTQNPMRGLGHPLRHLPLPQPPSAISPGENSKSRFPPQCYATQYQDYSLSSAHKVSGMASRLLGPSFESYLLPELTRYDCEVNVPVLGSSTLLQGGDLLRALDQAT

Values joined by “and” are separate entries in the source; they are usually repeats but may differ in a detail not shown here. Equal entries are not always repeated.

For orientation: inhibition means the relative decrease from the control value, in per cent. Turning to `CNC(=O)CCc1nc(-c2ccc(C(C)(C)C)cc2)no1`, the inhibition was found to be 47.3%.

In the case of `CCNC(=O)CCc1nc(-c2ccc(CC)cc2)no1`, the inhibition was -47%.

In the case of `CC(C)(C)c1ccc(-c2noc(CCC(=O)NC3CCC3)n2)cc1`, the inhibition turned out to be 90.3%.

On to `CCNC(=O)CCc1nc(-c2c(Cl)cccc2Cl)no1`, for which the inhibition turned out to be 31.9%.

Regarding `CC(C)NC(=O)CCc1nc(-c2ccc(C(C)(C)C)cc2)no1`, the inhibition turned out to be 64.9%.

With `CC(C)(C)c1ccc(-c2noc(CCC(=O)N3CCOCC3)n2)cc1`, the inhibition is 32.4%.

As to `CCc1ccc(-c2noc(CCC(=O)NC(C)(C)C)n2)cc1`, the inhibition was -22.9%.

Consider `CC(C)(C)c1ccc(-c2noc(CCC(=O)NC3CCCCC3)n2)cc1`, for which the inhibition was 104%.

Consider `CCNC(=O)CCc1nc(-c2cccc(C)c2)no1`, for which the inhibition is -15.7%.

For the compound `CNC(=O)CCc1nc(-c2ccc(OC)cc2)no1`, the inhibition was -21.8%.

With `CCC(C)NC(=O)CCc1nc(-c2ccccc2)no1` (stereo not given), the inhibition is -3.82%.

`CCCCc1ccc(-c2noc(CCC(=O)NC(C)(C)C)n2)cc1`: the inhibition was 89%.

In the case of `CCCNC(=O)CCc1nc(-c2ccc(C(C)(C)C)cc2)no1`, the inhibition came to 73%.

On to `CCNC(=O)CCc1nc(-c2ccc(C(C)C)cc2)no1`, for which the inhibition is -41.3%.

For `CC(C)(C)c1ccc(-c2noc(CCC(=O)NCc3ccco3)n2)cc1`, the inhibition is 99.3% and 99%.

Turning to `CCNC(=O)CCc1nc(-c2cccc(F)c2)no1`, the inhibition was -6.32%.

As to `CCNC(=O)CCc1nc(-c2ccccc2)no1`, the inhibition turned out to be 13%.

Consider `CC(C)(C)c1ccc(-c2noc(CCC(=O)NC3CCCC3)n2)cc1`, for which the inhibition came out at 121%.

Take `CC(C)c1ccc(-c2noc(CCC(=O)NC3CC3)n2)cc1`: the inhibition was determined as 26.7%.

Take `CNC(=O)CCc1nc(-c2ccc(F)cc2)no1`: the inhibition amounted to 8.8%.

As for `CCC(C)NC(=O)CCc1nc(-c2ccc(C(C)(C)C)cc2)no1` (stereo not given), the inhibition was 52.2%.

On to `CCNC(=O)CCc1nc(-c2ccccc2Cl)no1`, for which the inhibition is 13.5%.

On to `CC(C)(C)c1ccc(-c2noc(CCC(=O)NC3CC3)n2)cc1`, for which the inhibition was found to be 50%.

With `CCc1ccc(-c2noc(CCC(=O)NC)n2)cc1`, the inhibition is -49.2%.

As to `COC(=O)CCc1nc(-c2ccc(C(C)(C)C)cc2)no1`, the inhibition turned out to be 128%.

With `CC(C)(C)c1ccc(-c2noc(CCC(=O)Nc3ccccc3)n2)cc1`, the inhibition was 128%.

Turning to `CC(C)(C)NC(=O)CCc1nc(-c2ccc(C(C)(C)C)cc2)no1`, the inhibition came out at 102%.

Turning to `CC(C)(C)c1ccc(-c2noc(CCC(=O)O)n2)cc1`, the inhibition turned out to be 124%.

As for `CCCCc1ccc(-c2noc(CCC(=O)NC(C)CC)n2)cc1` (stereo not given), the inhibition is 37.9%.

On to `CCOc1ccc(-c2noc(CCC(=O)NC)n2)cc1`, for which the inhibition was 112%.

These data come from PubChem BioAssay AID652011 (Sanford-Burnham Center for Chemical Genomics, 2013).
